Series [1] relates to Jejunum. Description: Drug degradation in Wistar rat jejunum lumen assessed as rate of drug disappearance at 100 uM by in-situ single-pass perfusion method. The series is classed as ADME, tissue-based. The procedure, abridged:
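Rats fasted 18–24 h, anesthetized with intraperitoneal pentobarbital. Isolated cannulated jejunal segment kept at 37°C in Krebs–Henseleit buffer with 3% BSA and 10 mM glucose. Vascular perfusion with Krebs–Henseleit (pH 7.4) at 2.5 ml/min. Lumen perfused at 0.2 ml/min with phosphate buffer (pH 5.4, 6.4 or 7.4) containing 100 µM drug plus FD-4. Luminal and vascular samples assayed by HPLC (UV 258 nm). Parameters normalized to 10 cm intestine. Mean ± S.D., n = 3–6.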

Series [2] is described as follows: Drug hydrolysis in Wistar rat jejunal S9 fraction in presence of 1 mM CES inhibitor BNPP. The series is classed as ADME, Jejunum. The procedure, abridged:
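Duodenal or jejunal mucosa from fasted rats homogenized in 50 mM HEPES (pH 7.4) with 1.15% KCl; S9 is the 9000 g supernatant. S9 pre-incubated 5 min at 37°C, then drug added at 10–500 µM final (1% DMSO). Run for 20 min, stopped with acetonitrile, temocaprilat formed measured by HPLC. Km and Vmax from Michaelis–Menten nonlinear fit. Inhibitor (1 mM BNPP) pre-incubated 5 min. Results as % of control.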

Series [3] is described as follows: Drug hydrolysis in perfused Wistar rat jejunal S9 fraction at 500 uM assessed per mg protein. The series is classed as ADME, Jejunum. The following applies: s9, 500 µM. The procedure, abridged:
(§1)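 Jejunal mucosal homogenate or S9 (HEPES pH 7.4/KCl) taken from intact jejunum, or after 40 min perfusion with or without 400 µM BNPP. Protein at 400 µg/ml incubated at 37°C with 500 µM drug. Added BNPP (100 or 1000 µM) pre-incubated 5 min. Temocaprilat formed measured by HPLC and given as nmol/min/mg protein and % of control. Mean ± S.D., n = 4.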

The test system of series [4] is Jejunum. Description: Apparent absorption clearance in Wistar rat jejunum pre-perfused with 400 uM CES inhibitor BNPP at 100 uM at pH 5.4 by in-situ single-pass perfusion method. The series is classed as ADME, tissue-based. The following applies: in vivo, pH 5.4, 100 µM. In short, it runs like this: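 Same in situ jejunal single-pass perfusion, with carboxylesterase blocked by pre-perfusing the lumen with 400 µM BNPP for 40 min. Then 100 µM drug in luminal phosphate buffer (pH 5.4 or 6.4) at 0.2 ml/min. Vascular Krebs–Henseleit (pH 7.4) at 2.5 ml/min. Luminal, vascular and tissue levels measured by HPLC. Rates are luminal disappearance and appearance in lumen or mesenteric vein. Mean ± S.D., n = 3.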

Series [5] can be described thus: Ratio of Vmax to Km for drug jejunal in Wistar rat jejunal S9 fraction assessed per mg protein.
Series [6] in a line: Drug hydrolysis in intact Wistar rat jejunal S9 fraction at 500 uM assessed per mg protein in presence of 100 uM CES inhibitor BNPP. The series is classed as ADME, Jejunum. The following applies: s9, 500 µM. In short, it runs like this:
as §1

In the case of `CCOC(=O)[C@H](CCc1ccccc1)N[C@H]1CS[C@H](c2cccs2)CN(CC(=O)O)C1=O` [TEMOCAPRIL], the Drug degradation turned out to be 3.89 nmol/min with Jejunum [1], 4.28 nmol/min in series [3] and 1.13 nmol/min in series [6]. The Stability result in series [2] is reported as “Stable”. The “CL(app)” value in the series on Jejunum [4] is 10.6 µL/min. In series [5], the Vmax/Km came to 108 µL/min.

Values taken from ChEMBL document CHEMBL3526140, “Prediction of human intestinal absorption of the prodrug temocapril by in situ single-pass perfusion using rat intestine with modified hydrolase activity” (Drug Metab Dispos, 2011).
